Assay results: paper PMC9197538 (CPT: Pharmacometrics & Systems Pharmacology, 2022)

Experiments:
[1] = format: in vivo, human
Procedure, shortened: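 Joint semi-mechanistic fit of plasma data for the parent and two active metabolites, from healthy-volunteer single doses (20–160 mg) and patient q.d. dosing. Parent: two compartments, three absorption transit compartments. Metabolites: two and one compartments. An enzyme compartment's production follows Emax/EC50 on the molar sum, assuming equal molar potency. IIV is exponential, log-normal. BLOQ handled by modified M6.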

[2] = Model-based simulations of exposure; parameters: species or system human; settings: age 18–86 years, race, sex, body weight 37.3–132 kg, mild‐to‐moderate renal impairment, mild‐to‐moderate hepatic impairment
[3] = tested on: EGFRex20ins‐positive mNSCLC; settings: 160 mg q.d., cited from earlier work
[4] = after single‐dose administration; cited from earlier work
[5] = single oral dose radiolabeled mobocertinib 160 mg; cited from earlier work
[6] = cited from earlier work
[7] = low‐fat or high‐fat meal compared with fasting; cited from earlier work
CYP3A = settings: cited from earlier work
[8] = no reference given; cited from earlier work
[9] = final population PK model, untransformed parameter
[10] = platinum‐pretreated patients with EGFRex20ins‐positive mNSCLC

C=CC(=O)Nc1cc(Nc2ncc(C(=O)OC(C)C)c(-c3cn(C)c4ccccc34)n2)c(OC)cc1N(C)CCN(C)C [mobocertinib]
IIV CL/F [1, 9]: 49.6%
IIV Ka (interindividual variability) [1, 9]: 45.7%
IIV Vc/F [1, 9]: 48.7%
Ka, absorption rate constant [1, 9]: 2.12 h⁻¹
Residual variability, additive error on log scale [1, 9]: 41.4%
Kenz, rate constant for enzyme synthesis/degradation ([1]; final population PK model, enzyme (auto-induction) compartment): 0.00392 h⁻¹
Emax, maximal induction effect ([1]; final population PK model, enzyme compartment, molar sum of the three moieties): 0.781
Vd/F ([1]; human, plasma, oral, Vss/F, apparent volume of distribution at steady state, geometric mean (%CV 38%), derived from the final population PK model): 3510 L
effect of covariates on mobocertinib PK [2]: No clinically meaningful differences
median duration of response per IRC [3]: 17.5 months
median overall survival [3]: 24.0 months
confirmed objective response rate (ORR) per independent review committee (IRC) [3, 10]: 28%
confirmed objective response rate (ORR) per investigators [3, 10]: 35%
mean half‐life [4]: 20 h
dose recovered in feces [5]: ~ 76%
dose recovered in urine [5]: 4%
percentage of administered dose recovered in feces as this moiety [5]: ~ 6%
percentage of administered dose recovered in urine as this moiety [5]: ~ 1%
decrease of molar sum AUC0–∞ ([6]; co‐administration with strong CYP3A inducer rifampin): 95%
increase of molar sum AUC0–∞ of mobocertinib, AP32960, and AP32914 ([6]; co‐administration with strong CYP3A inhibitor itraconazole): 527%
food effect on molar sum AUC [7]: no clinically meaningful differences
CYP3A substrate and inducer status (in vitro) (CYP3A): both substrates and inducers of CYP3A
CYP3A inhibition and induction (in vitro) (CYP3A; ref data on file, Takeda Development Center Americas): inhibitors and inducers of CYP3A
Biopharmaceutics Classification System class [8]: Class 1
permeability [8]: high permeability
solubility [8]: highly soluble
